Activity calls are given as the source filed them. The rule behind the calls is not given here.
What was measured:
Platelet [1] = assay: Antiplatelet activity in human platelet rich plasma assessed as inhibition of ADP-induced platelet aggregation up to 300 uM preincubated for 5 mins followed by ADP stimulation by turbidimetry; type: functional
Platelet [2] = assay: Inhibition of collagen-induced protein tyrosine phosphorylation in human platelets preincubated at 3 to 100 uM for 5 mins followed by collagen stimulation for 10 mins by Western blot analysis; type: functional, cell-based
In short: (§1)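 Washed human platelets in Tyrode-HEPES pH 7.4 preincubated 5 min at 37 °C with 0.4% DMSO or compound (3–100 μM). Stimulated 10 min with collagen (1 μg/ml) or U46619 (0.25 μg/ml). Stopped with boiling Laemmli buffer; SDS-PAGE and anti-phosphotyrosine (4G10) immunoblot. Three separate experiments.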

Mus musculus [3] = assay: Antithrombotic activity in Swiss albino mouse assessed as protection against collagen-epinephrine induced pulmonary thromboembolism at 30 umol/kg, po after 1 hr; type: functional
In short: (§2)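 Male Swiss albino mice (18–22 g) dosed orally in 0.5% carboxymethyl cellulose 1, 2, 4, 6, 12 or 24 h before challenge. Collagen (150 μg/ml) plus adrenaline (50 μg/ml) injected into the tail vein. Dead or hind-limb-paralysed mice counted over 15 min and expressed as % protection. Ten mice per drug group, five for vehicle.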

Plasma [4] = assay: Anticoagulant activity in human plasma assessed as activated partial thromboplastin time at 30 to 300 uM; type: functional, cell-free
In short: (§3)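 Human plasma from healthy donors, blood collected in CPD 1:7 and spun twice to give platelet-poor plasma. TT, PT and aPTT determined with commercial kits on a coagulometer. Hirudin 1 μg/ml served as reference anticoagulant; 0.4% DMSO vehicle.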

Platelet [5] = assay: Antiplatelet activity in human platelet rich plasma assessed as inhibition of ristocetin-induced platelet aggregation up to 300 uM preincubated for 5 mins followed by ristocetin stimulation by turbidimetry; type: functional
Aorta [6] = assay: Inhibition of U46619-induced vasocontraction in Sprague-Dawley rat thoracic aoritc rings at 15 uM (reference value: 89.8 +/- 8.5%); type: functional; design: scale not given: the % may be the effect or the level left
Platelet [7] = assay: Inhibition of human platelet adhesion over collagen at 300 uM for 15 mins in presence of Mg2+ by microplate reader analysis; type: functional, cell-based
In short: (§4)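 Wells coated overnight with fibrillar type I collagen and blocked with BSA. Washed platelets (1×10^8/ml) preincubated 15 min at 37 °C with compound or DMSO, then allowed to adhere 1 h at room temperature in Tyrode-HEPES with 1 mM Mg2+ or with Mg2+ replaced by 50 μM EDTA. Adherent cells quantified with p-nitrophenyl phosphate in citrate pH 5.4 (60 min, 25 °C), NaOH stop, A405.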

Mus musculus [8] = assay: Antithrombotic activity in Swiss albino mouse assessed as protection against collagen-epinephrine induced pulmonary thromboembolism at 30 umol/kg, po after 4 hrs; type: functional; in short: as §2
[9] = Antiplatelet activity in human platelet rich plasma assessed as inhibition of U46619-induced platelet aggregation preincubated for 5 mins followed by U46619 stimulation by turbidimetry; type: functional
Platelet [10] = assay: Inhibition of human platelet adhesion over collagen for 15 mins in presence of Mg2+ by microplate reader analysis; type: functional, cell-based; in short: as §4
Platelet [11] = assay: Antiplatelet activity in human platelet rich plasma assessed as inhibition of arachidonic acid-induced platelet aggregation up to 300 uM preincubated for 5 mins followed by arachidonic acid stimulation by turbidimetry; type: functional
Platelet [12] = assay: Inhibition of human platelet adhesion over collagen at 300 uM for 15 mins in absence of Mg2+ by microplate reader analysis; type: functional, cell-based; in short: as §4
Aorta [13] = assay: Inhibition of U46619-induced vasocontraction in Sprague-Dawley rat thoracic aoritc rings at 3 and 5 uM; type: functional
[14] = Antiplatelet activity in human platelet rich plasma assessed as inhibition of U46619-induced platelet aggregation at 30 uM preincubated for 5 mins followed by U46619 stimulation by turbidimetry; type: functional
In short: (§5)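 Human PRP (1×10^8 platelets/ml) from healthy-donor blood spun at 1000 rpm for 10 min. Pre-treated 5 min with compound or 0.4% DMSO vehicle, then agonist added at 37 °C. Light-transmission aggregometry run at least 5–10 min; % aggregation calculated. Single-point screens at 30 μM, n = 3; mean ± SEM.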

Aorta [15] = assay: Inhibition of KCl-induced vasocontraction in Sprague-Dawley rat thoracic aoritc rings; type: functional
Aorta [16] = assay: Inhibition of U46619-induced vasocontraction in Sprague-Dawley rat thoracic aoritc rings at 30 uM (reference value: 89.8 +/- 8.5%); type: functional; design: scale not given: the % may be the effect or the level left
Mus musculus [17] = assay: Toxicity in Swiss albino mouse assessed as bleeding time at 30 umol/kg, po administered as single dose measured after 4 hrs (reference value: 3.5 +/- 0.3 mins); type: organism-based; settings: in vivo
Platelet [18] = assay: Inhibition of human platelet adhesion over collagen at 30 uM for 15 mins in presence of Mg2+ by microplate reader analysis; type: functional; settings: 0.25 h; in short: as §4
Platelet [19] = assay: Antiplatelet activity in human platelet rich plasma assessed as inhibition of CRP-XL-induced platelet aggregation up to 300 uM preincubated for 5 mins followed by CRP-XL stimulation by turbidimetry; type: functional
Plasma [20] = assay: Anticoagulant activity in human plasma assessed as thrombin time at 30 to 300 uM; type: functional, cell-free; in short: as §3
Platelet [21] = assay: Antiplatelet activity in human platelet rich plasma assessed as inhibition of TRAP-induced platelet aggregation up to 300 uM preincubated for 5 mins followed by TRAP stimulation by turbidimetry; type: functional
[22] = Antiplatelet activity in human platelet rich plasma assessed as inhibition of collagen-induced platelet aggregation at 30 uM preincubated for 5 mins followed by collagen stimulation by turbidimetry; type: functional; in short: as §5
Platelet [23] = assay: Inhibition of human platelet adhesion over collagen for 15 mins in absence of Mg2+ by microplate reader analysis; type: functional, cell-based; in short: as §4
Platelet [24] = assay: Inhibition of U46619-induced protein tyrosine phosphorylation in human platelets preincubated at 3 to 100 uM for 5 mins followed by U46619 stimulation for 10 mins by Western blot analysis; type: functional, cell-based; in short: as §1
Mus musculus [25] = assay: Antithrombotic activity in ferric chloride-induced Swiss albino mouse arterial thrombosis model assessed as prolonged time to occlusion at 20 umol/kg, po measured after 4 hrs (reference value: 9.5 +/- 0.4 mins); type: functional
[26] = Antiplatelet activity in human platelet rich plasma assessed as inhibition of arachidonic acid-induced platelet aggregation at 300 to 500 uM preincubated for 5 mins followed by arachidonic acid stimulation by turbidimetry; type: functional
Plasma [27] = assay: Anticoagulant activity in human plasma assessed as prothrombin time at 30 to 300 uM; type: functional, cell-free; in short: as §3
Mus musculus [28] = assay: Toxicity in Swiss albino mouse assessed as bleeding time at 30 umol/kg, po administered as single dose measured after 1 hr (reference value: 3.5 +/- 0.3 mins); type: organism-based; settings: in vivo
Platelet [29] = assay: Inhibition of human platelet adhesion over collagen at 30 uM for 15 mins in absence of Mg2+ by microplate reader analysis; type: functional; settings: 0.25 h; in short: as §4
[30] = Antiplatelet activity in human platelet rich plasma assessed as inhibition of collagen-induced platelet aggregation preincubated for 5 mins followed by collagen stimulation by turbidimetry; type: functional
Mus musculus [31] = assay: Antithrombotic activity in ferric chloride-induced Swiss albino mouse arterial thrombosis model assessed as prolonged time to occlusion at 30 umol/kg, po measured after 4 hrs (reference value: 9.5 +/- 0.4 mins); type: functional

In the case of O=C([C@@H]1CCC(=O)N1Cc1ccccc1Br)N1CC2CC(CN(Cc3ccccc3)C2)C1, the inhibition (Platelet [1]) is reported as “inactive”, the inhibition (Platelet [2]) is reported as “Active” and the Activity (Mus musculus [3]) is reported as 40%. The Activity (Plasma [4]) was “inactive”, the inhibition (Platelet [5]) was “inactive” and the Activity (Aorta [6]) was 21.8%. For the same molecule, the inhibition (Platelet [7]) was “Active”, the Activity (Mus musculus [8]) was 60% and the IC50 [9] was 7.7 µM. For the same molecule, the inhibition (Platelet [10]) was “Dose-dependent effect”, the inhibition (Platelet [11]) was “inactive” and the inhibition (Platelet [12]) was “Active”. The inhibition (Aorta [13]) was “inactive”, the inhibition at 30 µM [14] was 79% and the inhibition (Aorta [15]) was “inactive”. For the same molecule, the Activity (Aorta [16]) was 14.2%, the Time (Mus musculus [17]) was 4.3 min and the inhibition at 30 µM (Platelet [18]) was 27%. For the same molecule, the inhibition (Platelet [19]) was “inactive”, the Activity (Plasma [20]) was “inactive” and the inhibition (Platelet [21]) was “inactive”. For the same molecule, the inhibition at 30 µM [22] was 86%, the inhibition (Platelet [23]) was “Dose-dependent effect” and the inhibition (Platelet [24]) was “Active”. For the same molecule, the Time (Mus musculus [25]) was 13.3 min, the “inhibition (INH)” value [26] was 50% and the Activity (Plasma [27]) was “inactive”. The Time (Mus musculus [28]) was 3.4 min, the inhibition at 30 µM (Platelet [29]) was 27% and the IC50 [30] was 1.7 µM. It also gave a Time (Mus musculus [31]) of 20 min.

— ChEMBL document CHEMBL3763017, “Synthesis and evaluation of dual antiplatelet activity of bispidine derivatives of N-substituted pyroglutamic acids” (Eur J Med Chem, 2016)
